Measured values: ChEMBL document CHEMBL4373706, “Discovery of Inhibitors of Aurora/PLK Targets as Anticancer Agents” (J Med Chem, 2019)
The source made the active and inactive calls. No cut-off for these calls is given here.

Experiments:
[1] = test system: HCT-116; assay: Antiproliferative activity against human HCT116 cells measured after 48 hrs by MTT assay; assay type: functional, cell-based
Method in brief: (§1)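 Cells were exposed to a range of compound concentrations for 48 h. MTT reagent was then added and absorbance read at 490 nm. Viability was normalized to vehicle control set as 100%, from n = 3 independent experiments, and IC50 was taken from the dose–response curves.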

[2] = test system: MCF7; assay: Antiproliferative activity against human MCF7 cells measured after 48 hrs by MTT assay; assay type: functional, cell-based; method in brief: as §1
[3] = test system: A549; assay: Antiproliferative activity against human A549 cells measured after 48 hrs by MTT assay; assay type: functional, cell-based; method in brief: as §1
[4] = test system: Calu-6; assay: Antiproliferative activity against human Calu6 cells measured after 48 hrs by MTT assay; assay type: functional, cell-based; method in brief: as §1
[5] = test system: HCT-116; assay: Antitumor activity against human HCT116 cells xenografted in BALB/c mouse assessed as survival rate at 10 mg/kg, iv administered every 3 days for 60 days relative to control; assay type: functional; conditions: HCT-116, iv
[6] = test system: HCT-116; assay: Antiproliferative activity against human HCT116 cells measured after 96 hrs by Brdu incorporation-based ELISA; assay type: functional, cell-based; conditions: HCT-116, 96 h
[7] = test system: HCT-116; assay: Inhibition of colony formation in human HCT116 cells at 10 uM incubated for 48 hrs followed by supplemented with fresh medium every 3 days for 2 weeks by crystal violet staining-based assay; assay type: functional, cell-based
[8] = test system: HCT-116; assay: Induction of apoptosis in human HCT116 cells assessed as increase in apoptotic index at 1 to 10 uM measured after 48 hrs by Annexin V-FITC/propidium iodide staining-based flow cytometry; assay type: functional, cell-based

SMILES | Activity [1] | Activity [2] | Activity [3] | Activity [4] | survival at 10 mg/kg [5] [%] | IC50 [6] [µM] | inhibition [7] | Activity [8]
O=C(Nc1ccc2cc(C(=O)NC3CCCCC3)ccc2c1)c1ccc(F)cc1 | Active | Active | Active | Active |  |  |  | 
O=c1[nH]cc(F)c(=O)[nH]1 [FLUOROURACIL] |  |  |  |  | 30 |  |  | 
COc1cc(Nc2ncc3c(n2)-c2ccc(Cl)cc2C(c2c(F)cccc2OC)=NC3)ccc1C(=O)O [ALISERTIB] |  |  |  |  |  | 32 | inactive | Active
CC[C@@H]1C(=O)N(C)c2cnc(Nc3ccc(C(=O)NC4CCN(C)CC4)cc3OC)nc2N1C1CCCC1 |  |  |  |  |  |  | inactive | Active
COc1ccc(C(=O)Nc2ccc3cc(C(=O)NC4CC4)ccc3c2)cc1 | Active | Active | Active | Active |  |  |  | 
